Assay results: ChEMBL document CHEMBL1133117, “S-Acyl-2-thioethyl aryl phosphotriester derivatives as mononucleotide prodrugs” (J Med Chem, 2000)

What was measured:
MT4 [1] = test: Tested for anti-HIV -1 Activity in MT-4 cell culture; format: functional, cell-based; conditions: Homo sapiens
How it was run: (§1)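 HIV-1 replication assayed in human T4 lymphoblastoid CEM-SS or MT-4 cells, or thymidine kinase-deficient CEM (CEM/TK−) cells. EC50 is the concentration that inhibits HIV-1 replication by 50%. Values are averages of at least three separate experiments, with variation below ±10%.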

CCRF-CEM [2] = test: Tested for cytotoxic concentration in CEM-SS cell culture; format: functional; conditions: Homo sapiens
How it was run: (§2)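 Viability of uninfected CEM-SS, MT-4 or CEM/TK− cells measured. CC50 is the concentration that reduces viability by 50%. Values are averages of at least three separate experiments, with variation below ±10%.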

CCRF-CEM [3] = test: Tested for cytotoxic concentration in CEM/TK- cell culture; format: functional; conditions: Homo sapiens; how it was run: as §2
CCRF-CEM [4] = test: Tested for anti-HIV -1 Activity in CEM/TK- cell culture; format: functional, cell-based; conditions: Homo sapiens; how it was run: as §1
MT4 [5] = test: Tested for cytotoxic concentration in MT-4 cell culture; format: functional; conditions: Homo sapiens; how it was run: as §2
CCRF-CEM [6] = test: Tested for anti-HIV -1 Activity in CEM-SS cell culture; format: functional, cell-based; conditions: Homo sapiens; how it was run: as §1
[7] = Partition coefficient (logP); format: physicochemical; conditions: octanol/water
How it was run: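 Apparent partition coefficient (log Papp) measured as distribution between 1-octanol and potassium phosphate buffer (0.02 M, pH 7.2) by an adapted shake-flask method.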

CCRF-CEM [8] = test: Tested for anti-HIV -1 activity in CEM/TK- cell culture; format: functional, cell-based; conditions: Homo sapiens; how it was run: as §1
MT4 [9] = test: Tested for cytotoxic activity in MT-4 cell culture; format: functional; conditions: Homo sapiens; how it was run: as §2
CCRF-CEM [10] = test: Tested for anti-HIV -1 activity in CEM-SS cell culture; format: functional, cell-based; conditions: Homo sapiens; how it was run: as §1
CCRF-CEM [11] = test: Tested for cytotoxic activity in CEM-SS cell culture; format: functional; conditions: Homo sapiens; how it was run: as §2
MT4 [12] = test: Tested for anti-HIV -1 activity in MT-4 cell culture; format: functional, cell-based; conditions: Homo sapiens; how it was run: as §1
CCRF-CEM [13] = test: Tested for cytotoxic activity in CEM/TK- cell culture; format: functional; conditions: Homo sapiens; how it was run: as §2
CCRF-CEM [14] = test: Tested for cytotoxic concentration in CEM/TK- cell culture,(Human); format: functional; how it was run: as §2
CCRF-CEM [15] = test: Tested for cytotoxic concentration in CEM-SS cell culture,(Human); format: functional; how it was run: as §2
CCRF-CEM [16] = test: Tested for anti-HIV -1 Activity in CEM/TK- cell culture,(Human); format: functional, cell-based; how it was run: as §1
MT4 [17] = test: Tested for anti-HIV -1 Activity in MT-4 cell culture,(Human); format: functional, cell-based; how it was run: as §1
CCRF-CEM [18] = test: Tested for anti-HIV -1 Activity in CEM-SS cell culture,(Human); format: functional, cell-based; how it was run: as §1
MT4 [19] = test: Tested for cytotoxic concentration in MT-4 cell culture,(Human); format: functional; how it was run: as §2

| Structure (SMILES) | EC50 (MT4 [1]) [nM] | CC50 (CCRF-CEM [2]) [nM] | CC50 (CCRF-CEM [3]) [nM] | EC50 (CCRF-CEM [4]) [nM] | CC50 (MT4 [5]) [nM] | EC50 (CCRF-CEM [6]) [nM] | logP ([7]; read-out: logP) | further results |
| --- | --- | --- | --- | --- | --- | --- | --- | --- |
| COC(=O)[C@H](Cc1ccc(OP(=O)(OCCSC(=O)C(C)(C)C)OCC2OC(n3cc(C)c(=O)[nH]c3=O)CC2N=[N+]=[N-])cc1)NC(=O)OC(C)(C)C (some centres undefined) | 33 | > 10000 | > 10000 | 2300 | > 10000 | 1 | 3.48 |  |
| Cc1cn(C2CC(N=[N+]=[N-])C(COP(=O)(OCCSC(=O)C(C)(C)C)OCCSC(=O)C(C)(C)C)O2)c(=O)[nH]c1=O (centres undefined) |  | > 10000 | > 10000 | 450 | > 10000 | 15 | 3.73 |  |
| Cc1cn(C2CC(N=[N+]=[N-])C(COP(=O)(OCCSC(=O)C(C)(C)C)Oc3ccc(C[C@H](N)C(=O)OC(C)(C)C)cc3)O2)c(=O)[nH]c1=O (some centres undefined) | 42 | > 10000 | > 10000 | 2700 | > 10000 | 4 | 2.9 |  |
| COC(=O)[C@@H](N)Cc1ccc(OP(=O)(OCCSC(=O)C(C)(C)C)OCC2OC(n3cc(C)c(=O)[nH]c3=O)CC2N=[N+]=[N-])cc1 (some centres undefined) |  |  |  |  |  |  |  | EC50 (CCRF-CEM [8]): 1800 nM; CC50 (MT4 [9]): > 10000 nM; EC50 (CCRF-CEM [10]): 2 nM; logP [7]: 2.25; CC50 (CCRF-CEM [11]): > 100000 nM; EC50 (MT4 [12]): 37 nM; CC50 (CCRF-CEM [13]): > 100000 nM |
| Cc1cn(C2CC(N=[N+]=[N-])C(COP(=O)(OCCSC(=O)C(C)(C)C)Oc3ccc(C[C@H](NC(=O)OC(C)(C)C)C(=O)OC(C)(C)C)cc3)O2)c(=O)[nH]c1=O (some centres undefined) | 250 | > 1000 | > 1000 | 900 | > 1000 | 34 | 4.29 |  |
| Cc1cn(C2CC(N=[N+]=[N-])C(COP(=O)(OCCSC(=O)C(C)(C)C)Oc3ccc(C[C@H](N)C(=O)O)cc3)O2)c(=O)[nH]c1=O (some centres undefined) |  |  |  |  |  |  | 0.24 | CC50 (CCRF-CEM [14]): > 100000 nM; CC50 (CCRF-CEM [15]): > 100000 nM; EC50 (CCRF-CEM [16]): 29000 nM; EC50 (MT4 [17]): 75 nM; EC50 (CCRF-CEM [18]): 6 nM; CC50 (MT4 [19]): > 10000 nM |
| Cc1cn([C@H]2C[C@H](N=[N+]=[N-])[C@@H](COP(=O)(OCCSC(=O)C(C)(C)C)Oc3ccccc3)O2)c(=O)[nH]c1=O (some centres undefined) |  |  |  |  |  |  |  | CC50 (CCRF-CEM [14]): > 10000 nM; EC50 (CCRF-CEM [16]): 3500 nM; EC50 (MT4 [17]): 70 nM; logP [7]: 3.46; EC50 (CCRF-CEM [18]): 2 nM; CC50 (MT4 [19]): > 10000 nM |
| Cc1cn([C@H]2C[C@H](N=[N+]=[N-])[C@@H](CO)O2)c(=O)[nH]c1=O [ZIDOVUDINE] | 15 | > 1000 | > 100000 | > 100000 | > 1000 | 3 | 0.06 |  |
